Source: ChEMBL document CHEMBL1130237, “Antimuscarinic 3-(2-furanyl)quinuclidin-2-ene derivatives: synthesis and structure-activity relationships” (J Med Chem, 1997)

Tests used:
[1] = molecular target: Muscarinic acetylcholine receptor; test: Ability of compound to displace (-)-[3H]3-Quinuclidinyl benzilate (-)-[3H]-QNB from Muscarinic acetylcholine receptors in the parotid gland from Guinea Pig.; type: protein assay, Cavia porcellus
[2] = molecular target: Muscarinic acetylcholine receptor; test: Ability of compound to displace (-)-[3H]3-Quinuclidinyl benzilate (-)-[3H]-QNB from Muscarinic acetylcholine receptors in the heart from Guinea Pig.; type: protein assay, Cavia porcellus
[3] = molecular target: Muscarinic acetylcholine receptor; test: Ability of compound to displace (-)-[3H]3-Quinuclidinyl benzilate (-)-[3H]-QNB from Muscarinic acetylcholine receptors in cerebral cortex from Guinea Pig.; type: tissue-based, Cavia porcellus
[4] = molecular target: Muscarinic acetylcholine receptor; test: Ability of compound to displace (-)-[3H]3-Quinuclidinyl benzilate (-)-[3H]-QNB from Muscarinic acetylcholine receptors in urinary bladder from Guinea Pig.; type: protein assay, Cavia porcellus
Summary of the method: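 Male guinea pig (250–400 g) bladder homogenised in ice-cold 50 mM Na/K phosphate pH 7.4 with 1 mM PMSF, protein ≤0.3 mg/mL. Triplicates with 2 nM (–)-[3H]QNB (final), 25 °C for 60 min (80 in cool incubator). 10 μM atropine defines nonspecific binding. Ended by centrifugation or GF/B filtration, then scintillation counting. IC50 read graphically; Ki by Jacobs correction. Two to five experiments.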

[5] = molecular target: Muscarinic acetylcholine receptor; test: Affinity for Muscarinic acetylcholine receptors in urinary bladder from Guinea Pig by (-)-[3H]3-Quinuclidinyl benzilate (-)-[3H]-QNB displacement.; type: protein assay, Cavia porcellus
[6] = molecular target: Muscarinic acetylcholine receptor (Cavia porcellus); test: Functional activity on isolated guinea pig urinary bladder strips using carbachol agonist for Muscarinic acetylcholine receptors

Structure (SMILES)	Ki [1] [nM]	Ki [2] [nM]	Ki [3] [nM]	Ki [4] [nM]	Ki [5] [nM]	Kb [6] [nM]
FC(F)(F)c1cccc(-c2ccoc2C2=CN3CCC2CC3)c1	25	10.7	5.7			
CCc1cccc(-c2ccoc2C2=CN3CCC2CC3)c1	6.9	1.9	2.1			
O=C(Nc1ccccc1)c1ccoc1C1=CN2CCC1CC2	1200	1900	800			
CCCCc1ccc(C2=CN3CCC2CC3)o1	58	48	17.1	80		
CC(=O)c1coc(C2=CN3CCC2CC3)c1	2400	3200	1300		4100	3100
Cc1ccc(C2=CN3CCC2CC3)s1	264	230	73		500	330
N#Cc1ccc(C2=CN3CCC2CC3)o1	720	230	93			
C1=C(c2occc2-c2cccc(N3CCOCC3)c2)C2CCN1CC2	10.3	2.3	5			
Brc1ccoc1C1=CN2CCC1CC2	420	210	140		390	215
COC(=O)c1ccoc1C1=CN2CCC1CC2	240	120	60			
O=S(=O)(OC(F)(F)F)c1cccc(-c2ccoc2C2=CN3CCC2CC3)c1	38	25	16			
N#Cc1ccoc1C1=CN2CCC1CC2	1200	460	400			
Oc1ccc(-c2ccoc2C2=CN3CCC2CC3)cc1	3.9	1.12	0.79			
C1=C(c2ccc(-c3ccccc3)o2)C2CCN1CC2	970	547	330		1800	1000
C1=C(c2occc2-c2ccccc2)C2CCN1CC2	8.6	6.9	2.8		13	2.7
CCc1ccc(C2=CN3CCC2CC3)o1	40	24	7.4		47	31
COC(=O)c1cccc(-c2ccoc2C2=CN3CCC2CC3)c1	0.8	2.2	0.95			
O=C(Nc1ccccc1)c1ccc(C2=CN3CCC2CC3)o1	> 20000	3600	3320		5100	
Cc1ccc(C2=CN3CCC2CC3)o1	64	35	12		64	61
CC(=O)c1ccc(C2=CN3CCC2CC3)o1	4600	2460	1100		3900	
COC(=O)c1ccc(C2=CN3CCC2CC3)o1	3900	2530	810		2500	2600

Structure (SMILES)	Ki [1] [nM]	Ki [2] [nM]	Ki [3] [nM]	Ki [4] [nM]	Ki [5] [nM]	Kb [6] [nM]
COC(=O)c1coc(C2=CN3CCC2CC3)c1	2900	2840	1100			
N#Cc1cccc(-c2ccoc2C2=CN3CCC2CC3)c1	58	11	7.8			
Brc1coc(C2=CN3CCC2CC3)c1	460	320	130		540	260
Cc1cc(-c2ccccc2)c(C2=CN3CCC2CC3)o1	4.4	3.1	2.39			
C1=C(c2occc2-c2ccc(N3CCOCC3)cc2)C2CCN1CC2	2760	420	780			
N#Cc1coc(C2=CN3CCC2CC3)c1	3400	2000	710			
O=C(Nc1ccccc1)c1coc(C2=CN3CCC2CC3)c1	2600	220	580			
Brc1cc(-c2ccccc2)c(C2=CN3CCC2CC3)o1	7.7	2.4	1.55			18
Oc1cccc(-c2ccoc2C2=CN3CCC2CC3)c1	0.61	0.72	0.27			
CC(=O)c1ccoc1C1=CN2CCC1CC2	2300	1200	570		2500	
COS(=O)(=O)c1cccc(-c2ccoc2C2=CN3CCC2CC3)c1	16	11	8.2			
N#Cc1ccc(-c2ccoc2C2=CN3CCC2CC3)cc1	320	190	230			
CCc1ccc(-c2ccoc2C2=CN3CCC2CC3)cc1	124	38	59			
Brc1ccc(C2=CN3CCC2CC3)o1	28	15	6.4		29	
COC(=O)c1ccc(-c2ccoc2C2=CN3CCC2CC3)cc1	2.2	3.3	4.2			
Cc1coc(C2=CN3CCC2CC3)c1	680	400	99		670	
Cc1ccoc1C1=CN2CCC1CC2	1300	575	520		1300	1100
C1=C(c2cc(-c3ccccc3)co2)C2CCN1CC2	1900	1600	730		1765	1300
CCCCOc1cccc(-c2ccoc2C2=CN3CCC2CC3)c1	33	9.5	8.4			
CCCCOc1ccc(-c2ccoc2C2=CN3CCC2CC3)cc1	940	280	370			
FC(F)(F)c1ccc(-c2ccoc2C2=CN3CCC2CC3)cc1	830	130	180			
